In experiment [1] the target is Alpha-2-HS-glycoprotein (Homo sapiens) (UniProt P02765). The experiment is described as follows: Binding affinity to AHSG in human NCI-H358 cells at 1 uM by mass spectrometry based pull down assay. Type of experiment: cell-based. In a few lines:
(§1)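 NCI-H23 or NCI-H358 cells were grown and lysed. Lysates were incubated overnight at 4 °C with 1 μM biotinylated covalent probe or DMSO, then pulled down on streptavidin beads. Proteins were run on polyacrylamide gels and stained with Coomassie. Bands were excised, digested and identified by mass spectrometry.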

Experiment [2] concerns the target ADP-ribose glycohydrolase OARD1 (Homo sapiens) (UniProt Q9Y530). The experiment is described as follows: Binding affinity to OARD1 in human NCI-H358 cells at 1 uM by mass spectrometry based pull down assay. Type of experiment: cell-based.
Experiment [3] addresses LIM domain kinase 1 (Homo sapiens) (UniProt P53667). The experiment is described as follows: Binding affinity to LIMK1 in human NCI-H358 cells at 1 uM by mass spectrometry based pull down assay. The format is cell-based.
For experiment [4], the target named is Methionine--tRNA ligase, cytoplasmic (Homo sapiens) (UniProt P56192). Put plainly: Binding affinity to MARS in human NCI-H358 cells at 1 uM by mass spectrometry based pull down assay. The format is cell-based.
Sequence of Methionine--tRNA ligase, cytoplasmic (Homo sapiens) (P56192 whole entry): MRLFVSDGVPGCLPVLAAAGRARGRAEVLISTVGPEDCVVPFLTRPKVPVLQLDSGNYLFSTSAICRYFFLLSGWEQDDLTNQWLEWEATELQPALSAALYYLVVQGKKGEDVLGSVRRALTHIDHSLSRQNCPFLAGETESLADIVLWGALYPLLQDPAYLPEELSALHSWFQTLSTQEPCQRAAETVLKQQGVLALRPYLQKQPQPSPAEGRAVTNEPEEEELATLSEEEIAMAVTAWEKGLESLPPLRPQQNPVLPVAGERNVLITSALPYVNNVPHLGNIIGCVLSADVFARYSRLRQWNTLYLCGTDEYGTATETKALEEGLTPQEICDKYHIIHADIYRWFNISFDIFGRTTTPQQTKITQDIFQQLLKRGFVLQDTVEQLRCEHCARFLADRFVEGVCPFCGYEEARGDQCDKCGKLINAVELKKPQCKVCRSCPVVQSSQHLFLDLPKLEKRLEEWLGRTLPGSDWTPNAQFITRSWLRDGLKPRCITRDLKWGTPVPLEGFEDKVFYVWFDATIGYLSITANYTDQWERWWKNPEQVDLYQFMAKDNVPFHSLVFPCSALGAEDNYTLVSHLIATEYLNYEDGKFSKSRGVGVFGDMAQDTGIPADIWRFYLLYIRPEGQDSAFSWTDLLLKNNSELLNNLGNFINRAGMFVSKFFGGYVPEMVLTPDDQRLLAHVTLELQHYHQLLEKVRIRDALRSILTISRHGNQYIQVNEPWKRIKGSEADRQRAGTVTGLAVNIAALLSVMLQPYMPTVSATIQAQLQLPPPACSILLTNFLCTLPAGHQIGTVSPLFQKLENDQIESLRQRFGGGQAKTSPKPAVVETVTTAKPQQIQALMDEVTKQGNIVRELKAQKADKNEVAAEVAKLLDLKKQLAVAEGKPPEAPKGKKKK
In experiment [5] the target is Calponin-2 (Homo sapiens) (UniProt Q99439). Put plainly: Binding affinity to CNN2 in human NCI-H358 cells at 1 uM by mass spectrometry based pull down assay. The format is cell-based.
Sequence of Calponin-2 (Homo sapiens) (Q99439 whole entry): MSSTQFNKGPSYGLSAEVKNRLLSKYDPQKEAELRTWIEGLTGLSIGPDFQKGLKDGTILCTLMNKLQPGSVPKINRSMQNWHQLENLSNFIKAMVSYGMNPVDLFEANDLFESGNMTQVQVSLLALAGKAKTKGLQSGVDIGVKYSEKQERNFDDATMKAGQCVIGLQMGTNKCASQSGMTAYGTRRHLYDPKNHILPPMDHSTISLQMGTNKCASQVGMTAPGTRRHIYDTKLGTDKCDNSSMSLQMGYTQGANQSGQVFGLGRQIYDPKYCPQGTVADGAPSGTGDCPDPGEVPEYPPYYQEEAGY
Experiment [6] addresses Polymeric immunoglobulin receptor (Homo sapiens) (UniProt P01833). Put plainly: Binding affinity to PIGR in human NCI-H358 cells at 1 uM by mass spectrometry based pull down assay. The format is cell-based.
The target of experiment [7] is Medium-chain specific acyl-CoA dehydrogenase, mitochondrial (Homo sapiens) (UniProt P11310). Put plainly: Binding affinity to ACADM in human NCI-H358 cells at 1 uM by mass spectrometry based pull down assay. Type of experiment: cell-based. A digest of the protocol:
as §1

The target of experiment [8] is Inosine-5'-monophosphate dehydrogenase 2 (Homo sapiens) (UniProt P12268). Put plainly: Binding affinity to IMPDH2 in human NCI-H23 cells at 1 uM by mass spectrometry based pull down assay. Type of experiment: cell-based.
Sequence of Inosine-5'-monophosphate dehydrogenase 2 (Homo sapiens) (P12268 2-514 limits assumed): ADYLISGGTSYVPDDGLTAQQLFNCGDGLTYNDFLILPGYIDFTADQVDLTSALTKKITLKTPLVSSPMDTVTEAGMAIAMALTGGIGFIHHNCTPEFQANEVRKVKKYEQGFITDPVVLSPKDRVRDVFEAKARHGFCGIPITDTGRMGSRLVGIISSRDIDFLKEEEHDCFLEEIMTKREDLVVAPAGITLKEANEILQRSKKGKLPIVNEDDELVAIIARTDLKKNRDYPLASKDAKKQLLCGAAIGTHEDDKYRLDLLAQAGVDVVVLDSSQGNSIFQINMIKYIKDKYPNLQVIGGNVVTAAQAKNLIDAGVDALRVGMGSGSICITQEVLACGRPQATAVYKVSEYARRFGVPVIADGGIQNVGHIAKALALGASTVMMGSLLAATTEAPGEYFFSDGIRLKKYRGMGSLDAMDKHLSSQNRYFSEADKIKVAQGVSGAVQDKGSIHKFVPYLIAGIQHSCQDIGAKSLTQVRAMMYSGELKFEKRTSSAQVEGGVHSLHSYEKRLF
Experiment [9] concerns the target T1, 80S Ribosome (Homo sapiens) (UniProt P08865+P42677+P62753+P15880+P23396+P61247+P62701+P22090+P46782+P62081+P62241+P46781+P46783+P62280+P25398+P62277+P62263+P62841+P62244+P62249+P08708+P62269+P39019+P60866+P63220+P62266+P62847+P62851+P62854+P62979+P62857+P62273+P62861+P39023+P36578+P46777+Q02878+P18124+P62424+P62917+P32969+P27635+P62906+P62913+P30050+P26373+P40429+P50914+P61313+P18621+Q07020+Q02543+P84098+P46778+P35268+P62829+P62750+P83731+P61254+P61353+P46776+P46779+P47914+P62888+P62899+P62910+P49207+P42766+P18077+Q9Y3U8+P83881+P61927+P61513+P63173+P62891+P62945+P05388+P05386). The experiment is described as follows: Binding affinity to RPL26 in human NCI-H23 cells at 1 uM by mass spectrometry based pull down assay. The format is cell-based.

Experiment [10] concerns the target T1, 80S Ribosome (Homo sapiens). Put plainly: Binding affinity to RPL24 in human NCI-H23 cells at 1 uM by mass spectrometry based pull down assay. The format is cell-based.
The target in experiment [11] is Tropomyosin alpha-1 chain (Homo sapiens) (UniProt P09493). The experiment is described as follows: Binding affinity to TPM1 in human NCI-H358 cells at 1 uM by mass spectrometry based pull down assay. Type of experiment: cell-based.
The target of experiment [12] is Multifunctional protein CAD (Homo sapiens) (UniProt P27708). Put plainly: Binding affinity to CAD in human NCI-H23 cells at 1 uM by mass spectrometry based pull down assay. The format is cell-based.
Experiment [13] has as its target Leucine-rich repeat-containing protein 15 (Homo sapiens) (UniProt Q8TF66). Put plainly: Binding affinity to LRRC15 in human NCI-H23 cells at 1 uM by mass spectrometry based pull down assay. Type of experiment: cell-based.
In experiment [14] the target is T2, Dual specificity mitogen-activated protein kinase kinase 6 (Homo sapiens) (UniProt P52564).
T2 sequence (whole entry): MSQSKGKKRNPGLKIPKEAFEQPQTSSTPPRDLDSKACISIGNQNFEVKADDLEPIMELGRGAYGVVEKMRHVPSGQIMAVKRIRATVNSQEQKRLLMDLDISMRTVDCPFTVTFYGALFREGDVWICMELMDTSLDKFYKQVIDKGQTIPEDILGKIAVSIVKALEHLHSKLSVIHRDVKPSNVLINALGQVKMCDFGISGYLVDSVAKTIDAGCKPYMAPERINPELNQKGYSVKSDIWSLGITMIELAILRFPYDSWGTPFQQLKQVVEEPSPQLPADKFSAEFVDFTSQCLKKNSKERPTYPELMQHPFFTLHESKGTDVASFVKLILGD
The experiment is described as follows: Binding affinity to MAP2K6 in human NCI-H23 cells at 1 uM by mass spectrometry based pull down assay. The format is cell-based.

For experiment [15], the target named is Tyrosine-protein kinase Fyn (Homo sapiens) (UniProt P06241). The experiment is described as follows: Inhibition of FYN in human SKCO1 cells at 1 uM after 4 hrs using biotin labeled VAIKTLKPGTMSPESFLEEAQIMK probe by mass-spectrometric analysis relative to control. The format is cell-based.
Sequence of Tyrosine-protein kinase Fyn (Homo sapiens) (P06241 2-537 limits assumed): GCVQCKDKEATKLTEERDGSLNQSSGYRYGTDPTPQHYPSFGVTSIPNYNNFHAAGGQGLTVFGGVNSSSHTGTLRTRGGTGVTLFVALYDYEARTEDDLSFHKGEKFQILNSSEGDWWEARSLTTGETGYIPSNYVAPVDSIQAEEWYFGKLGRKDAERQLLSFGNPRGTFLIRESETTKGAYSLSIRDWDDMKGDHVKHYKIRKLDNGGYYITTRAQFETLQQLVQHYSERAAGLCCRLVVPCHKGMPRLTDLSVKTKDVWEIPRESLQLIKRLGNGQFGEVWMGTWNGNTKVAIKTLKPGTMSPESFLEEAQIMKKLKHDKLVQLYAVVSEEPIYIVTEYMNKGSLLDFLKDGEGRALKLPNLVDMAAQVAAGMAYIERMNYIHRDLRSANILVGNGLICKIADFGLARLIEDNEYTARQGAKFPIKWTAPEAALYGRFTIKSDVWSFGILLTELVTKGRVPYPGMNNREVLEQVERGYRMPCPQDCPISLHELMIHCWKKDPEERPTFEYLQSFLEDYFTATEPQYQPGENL
In experiment [16] the target is Receptor-type tyrosine-protein kinase FLT3 (Homo sapiens) (UniProt P36888). Put plainly: Inhibition of human FLT3 (592 to 969 residues) expressed in bacterial expression system assessed as enzyme activity at 10 uM by KINOMEScan assay relative to control. Also on record: scale not given: the % may be the effect or the level left. A digest of the protocol:
(§2)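 In vitro ATP-site competition binding assay across a panel of 456 kinases, with compound tested at 1 and 10 μM.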

In experiment [17] the target is Platelet-derived growth factor receptor alpha (Homo sapiens) (UniProt P16234). Put plainly: Inhibition of human PDGFRA (575 to 1002 residues) expressed in mammalian expression system assessed as enzyme activity at 1 uM by KINOMEScan assay relative to control. Also noted: scale not given: the % may be the effect or the level left. In a few lines: as §2
Sequence of Platelet-derived growth factor receptor alpha (Homo sapiens) (P16234 whole entry, the tested form may be a part): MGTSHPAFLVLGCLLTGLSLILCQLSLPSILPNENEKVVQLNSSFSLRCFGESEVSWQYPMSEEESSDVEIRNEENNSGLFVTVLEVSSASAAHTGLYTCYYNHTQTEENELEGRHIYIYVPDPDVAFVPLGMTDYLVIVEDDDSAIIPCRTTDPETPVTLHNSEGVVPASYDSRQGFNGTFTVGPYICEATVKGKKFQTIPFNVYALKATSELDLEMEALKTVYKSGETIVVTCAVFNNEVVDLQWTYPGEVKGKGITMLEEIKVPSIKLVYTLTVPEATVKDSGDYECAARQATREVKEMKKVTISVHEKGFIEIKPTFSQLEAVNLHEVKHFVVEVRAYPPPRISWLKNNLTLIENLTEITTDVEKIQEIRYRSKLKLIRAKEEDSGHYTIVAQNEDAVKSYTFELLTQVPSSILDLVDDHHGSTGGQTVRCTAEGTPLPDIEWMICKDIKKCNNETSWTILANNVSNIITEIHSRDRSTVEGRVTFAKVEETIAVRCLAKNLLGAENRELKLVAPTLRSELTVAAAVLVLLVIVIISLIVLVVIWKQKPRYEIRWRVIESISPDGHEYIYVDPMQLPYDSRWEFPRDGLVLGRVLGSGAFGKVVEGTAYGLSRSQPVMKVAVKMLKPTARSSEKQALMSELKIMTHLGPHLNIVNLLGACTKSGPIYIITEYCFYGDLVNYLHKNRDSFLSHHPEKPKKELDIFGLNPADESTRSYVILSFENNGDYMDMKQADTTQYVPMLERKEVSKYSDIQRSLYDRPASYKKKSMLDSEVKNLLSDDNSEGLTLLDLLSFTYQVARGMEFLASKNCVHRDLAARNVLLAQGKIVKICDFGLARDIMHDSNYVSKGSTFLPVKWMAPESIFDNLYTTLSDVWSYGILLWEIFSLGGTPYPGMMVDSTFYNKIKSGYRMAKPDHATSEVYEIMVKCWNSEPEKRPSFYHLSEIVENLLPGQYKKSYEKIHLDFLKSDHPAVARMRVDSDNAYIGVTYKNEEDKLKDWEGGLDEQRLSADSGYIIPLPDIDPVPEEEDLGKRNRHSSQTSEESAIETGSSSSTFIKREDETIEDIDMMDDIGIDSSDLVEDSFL
Experiment [18] deals with T3, Dual specificity mitogen-activated protein kinase kinase 4 (Homo sapiens) (UniProt P45985).
T3 sequence (whole entry): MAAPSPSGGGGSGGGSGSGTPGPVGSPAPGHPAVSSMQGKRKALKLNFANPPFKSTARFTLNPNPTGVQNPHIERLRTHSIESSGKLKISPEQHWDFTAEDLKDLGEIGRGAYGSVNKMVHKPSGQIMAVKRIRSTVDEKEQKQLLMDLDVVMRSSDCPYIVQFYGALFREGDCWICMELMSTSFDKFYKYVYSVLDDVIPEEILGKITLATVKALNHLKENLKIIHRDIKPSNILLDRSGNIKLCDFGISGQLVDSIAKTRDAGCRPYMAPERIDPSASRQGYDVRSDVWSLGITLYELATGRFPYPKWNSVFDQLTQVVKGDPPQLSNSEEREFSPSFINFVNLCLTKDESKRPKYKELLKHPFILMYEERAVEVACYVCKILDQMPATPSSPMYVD
The experiment is described as follows: Inhibition of human MEK4 (84 to 399 residues) expressed in mammalian expression system assessed as enzyme activity at 10 uM by KINOMEScan assay relative to control. Also noted: scale not given: the % may be the effect or the level left. A digest of the protocol:
as §2

Activity calls are given as the source filed them. The calls are words filed in the database; no cut-off is given here.

Sequence of ADP-ribose glycohydrolase OARD1 (Homo sapiens) (Q9Y530 whole entry, the tested form may be a part): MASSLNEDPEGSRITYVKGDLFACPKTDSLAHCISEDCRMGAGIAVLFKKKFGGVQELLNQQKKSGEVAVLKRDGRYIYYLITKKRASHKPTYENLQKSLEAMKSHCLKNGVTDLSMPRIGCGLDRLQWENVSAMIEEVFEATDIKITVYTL
Sequence of Alpha-2-HS-glycoprotein (Homo sapiens) (P02765 whole entry): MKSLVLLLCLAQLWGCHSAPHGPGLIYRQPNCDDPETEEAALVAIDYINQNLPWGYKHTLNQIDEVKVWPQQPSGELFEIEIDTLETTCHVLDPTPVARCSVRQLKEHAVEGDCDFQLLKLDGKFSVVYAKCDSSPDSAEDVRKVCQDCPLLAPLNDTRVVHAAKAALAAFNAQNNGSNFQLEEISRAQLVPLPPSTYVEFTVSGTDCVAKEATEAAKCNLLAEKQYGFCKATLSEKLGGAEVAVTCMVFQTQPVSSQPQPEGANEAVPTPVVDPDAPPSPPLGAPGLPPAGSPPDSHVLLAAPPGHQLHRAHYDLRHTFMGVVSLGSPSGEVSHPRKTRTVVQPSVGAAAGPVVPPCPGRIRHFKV
Sequence of Medium-chain specific acyl-CoA dehydrogenase, mitochondrial (Homo sapiens) (P11310 whole entry): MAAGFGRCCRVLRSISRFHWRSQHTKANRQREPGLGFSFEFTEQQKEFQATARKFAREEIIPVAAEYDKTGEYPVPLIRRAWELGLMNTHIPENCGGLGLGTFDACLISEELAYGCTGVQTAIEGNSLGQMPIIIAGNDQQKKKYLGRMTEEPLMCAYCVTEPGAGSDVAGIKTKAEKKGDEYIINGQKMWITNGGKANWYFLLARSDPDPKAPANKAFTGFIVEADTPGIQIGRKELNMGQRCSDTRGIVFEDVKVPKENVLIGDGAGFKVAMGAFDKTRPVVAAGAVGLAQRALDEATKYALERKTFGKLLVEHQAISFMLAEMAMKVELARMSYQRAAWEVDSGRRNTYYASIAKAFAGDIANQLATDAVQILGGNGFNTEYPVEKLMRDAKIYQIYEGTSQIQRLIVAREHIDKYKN
Sequence of Leucine-rich repeat-containing protein 15 (Homo sapiens) (Q8TF66 whole entry): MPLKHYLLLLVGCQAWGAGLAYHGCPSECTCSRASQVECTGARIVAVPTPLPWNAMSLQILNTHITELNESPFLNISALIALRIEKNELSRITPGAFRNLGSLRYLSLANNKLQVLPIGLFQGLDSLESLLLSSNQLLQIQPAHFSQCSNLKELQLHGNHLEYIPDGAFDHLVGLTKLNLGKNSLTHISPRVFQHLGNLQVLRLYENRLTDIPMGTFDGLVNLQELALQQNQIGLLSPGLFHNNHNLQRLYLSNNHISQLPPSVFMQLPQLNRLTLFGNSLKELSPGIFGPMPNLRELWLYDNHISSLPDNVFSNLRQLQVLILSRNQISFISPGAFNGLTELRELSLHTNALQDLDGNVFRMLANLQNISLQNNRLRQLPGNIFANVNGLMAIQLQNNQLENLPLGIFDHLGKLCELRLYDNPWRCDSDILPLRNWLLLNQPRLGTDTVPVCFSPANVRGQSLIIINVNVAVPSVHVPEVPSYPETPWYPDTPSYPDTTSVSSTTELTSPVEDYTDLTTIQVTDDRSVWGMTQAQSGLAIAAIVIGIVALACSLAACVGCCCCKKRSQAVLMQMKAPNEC

As to `C=CC(=O)Nc1ccccc1Nc1nc(Nc2ccc(N3CCN(CCOCCOCCOCCNC(=O)CCCC[C@@H]4SC[C@@H]5NC(=O)N[C@@H]54)CC3)cc2)ncc1Cl`, the result in experiment [1], in [2], in experiment [3], in [4], in [5] and in experiment [6] was Active. Further, the result in [7], in [8], in [9], in experiment [10], in experiment [11] and in experiment [12] was Active. In addition, the outcome in experiment [13] and in [14] was Active.

Take `C=CC(=O)Nc1ccccc1Nc1nc(Nc2ccc(N3CCN(C)CC3)cc2)ncc1Cl`: the inhibition in experiment [15] stood at 8.3%.

For `COc1cc(O)c2c(c1)/C=C/C[C@H](O)[C@H](O)C(=O)/C=C\C[C@H](C)OC2=O`, the results for the Activity in experiment [16], in [17] and in [18] were 0.55%, 44% and 0.35%, respectively.
